Results pooled from the literature.
Protocols differ between the studies behind these lines.
BRD4 BD1: Bromodomain-containing protein 4, BD1 (BRD4, Homo sapiens, UniProt O60885)
murD: UDP-N-acetylmuramoylalanine--D-glutamate ligase (murD, Escherichia coli K-12, UniProt P14900)
HDAC8: Histone deacetylase 8 (HDAC8, Homo sapiens, UniProt Q9BY41)
BAZ1B: Tyrosine-protein kinase BAZ1B (BAZ1B, Homo sapiens, UniProt Q9UIG0)

Oc1ccc(-c2nc(-c3ccncc3)c(-c3ccc(F)cc3)[nH]2)cc1 — ΔTm (BRD4 BD1; thermal stability; DSF; 10 µM): 0.55 °C
CN(C)CCN1CCN(c2nc(NCc3cccc(Cl)c3)c3cc(-c4ccc(=O)n(C)c4)ccc3n2)CC1 — ΔTm (BRD4 BD1; thermal stability; DSF; 250 µM): 15 °C
O=C(Nc1ccc(C=NNS(=O)(=O)c2ccc3ccccc3c2)cc1)c1ccc([N+](=O)[O-])cc1 — remaining activity (murD; enzyme activity; inhibitor; absorbance; 50 µM): 81%
Nc1ncnc2occ(-c3ccc(NC(=O)Nc4cc(C(F)(F)F)ccc4F)cc3)c12 — remaining signal (Cyclin-dependent kinase 11B (CDK11B, Homo sapiens, UniProt P21127); cell-free assay; 20 µM): 0.4%
NS(=O)(=O)c1ccc(Nc2nc(-c3ccc(F)cc3)c3ccccc3n2)cc1 — remaining binding (BRD4 BD1; binding; competition with immobilised ligand; 1 µM): 5%
O=[N+]([O-])c1cccc(COc2ccccc2C=NNS(=O)(=O)c2ccc3ccccc3c2)c1 — remaining activity (murD; enzyme activity; inhibitor; absorbance; 50 µM): 70%
CCCOc1ccc(OC)c(F)c1C(=O)c1ccc(C(=O)N[C@@H]2CNC[C@H]2NC(=O)c2ccc3[nH]ncc3c2)cc1 — remaining activity (cGMP-dependent protein kinase 1 (PRKG1, Homo sapiens, UniProt Q13976); enzyme activity; inhibitor; 50 nM): 22%
O=c1c(O)c(-c2ccc(O)cc2)oc2cc(O)cc(O)c12 — inhibition (HDAC8; enzyme activity; inhibitor; 10 µM): 66.3%
N#Cc1ccc(COc2ccccc2C=NNS(=O)(=O)c2ccccc2[N+](=O)[O-])cc1 — remaining activity (murD; enzyme activity; inhibitor; absorbance; 100 µM): 86%
Cc1cc2c(cc1N1C(=O)c3cccc4c(Cl)ccc(c34)C1=O)n(C)c(=O)n2C — ΔTm (BAZ1B; thermal stability; DSF; 10 µM): -1 °C
Cc1cnc(Nc2ccc(OCCN3CCCC3)cc2)nc1Nc1cccc(S(=O)(=O)NC(C)(C)C)c1 — ΔTm (Bromodomain-containing protein 4, BD2 (BRD4, Homo sapiens, UniProt O60885); thermal stability; DSF; 10 µM): 3.11 °C
O=C(Cc1ccc2c(c1)OCO2)Oc1ccccc1C=NNS(=O)(=O)c1ccc2ccccc2c1 — remaining activity (murD; enzyme activity; inhibitor; absorbance; 100 µM): 49%
Cc1ccc(C(=O)Nc2ccc(CN3CCN(C)CC3)c(C(F)(F)F)c2)cc1C#Cc1cnc2cccnn12 — remaining activity (Mitogen-activated protein kinase kinase kinase 4 (MAP3K4, Homo sapiens, UniProt Q9Y6R4); enzyme activity; inhibitor; 23.5 nM): 95%
O=[N+]([O-])c1ccccc1S(=O)(=O)Oc1ccccc1C=NNS(=O)(=O)c1ccc2ccccc2c1 — remaining activity (murD; enzyme activity; inhibitor; absorbance; 50 µM): 71%
CC(C)[C@@H]1NC(=O)[C@@H]2CCCN2C(=O)[C@H](Cc2ccccc2)NC(=O)CSC[C@@H](C(=O)N[C@@H](Cc2ccc(O)cc2)C(N)=O)NC(=O)[C@H](Cc2c[nH]c3ccccc23)NC(=O)[C@H](CCCCN)NC(=O)[C@H](Cc2ccccc2)N(C)C(=O)[C@H](Cc2ccccc2)NC1=O — ΔTm (BRD4 BD1; thermal stability; DSF; 200 µM): -0.27 °C
C[S+]([O-])c1ccc(-c2nc(-c3ccncc3)c(-c3ccc(F)cc3)[nH]2)cc1 (centres unmarked) — ΔTm (BAZ1B; thermal stability; DSF; 10 µM): 0.29 °C
CC[C@H](CC[C@@H](C)[C@H]1CC[C@H]2[C@@H]3CC=C4C[C@@H](O[C@@H]5O[C@H](CO)[C@@H](O)[C@H](O)[C@H]5O)CC[C@]4(C)[C@H]3CC[C@]12C)C(C)C — inhibition (HDAC8; enzyme activity; inhibitor; 10 µM): -8.57%
